ChEMBL document CHEMBL3228024, “Prodrug analogues of the antitumor alkaloid camptothecin” (1979)
Activity calls are given as the source filed them. The rule behind the calls is not given here.

What was measured:
P388 [1] = assay: Antitumor activity against mouse P388 cells allografted in mouse assessed as increase in mouse survival time at 0.4 mg/kg, iv for 4 to 9 days relative to control; format: functional
Outline: (§1)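 Run under NCI protocols 3LE21 (L1210) and 3PS31 (P388) in mice, six mice per test group. Drug was injected daily for 9 days, with 20–30 uninjected control animals. Mean or median survival time of the treated group was divided by that of controls and multiplied by 100, then reported as percentage increase in life span.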

L1210 [2] = assay: Antitumor activity against mouse L1210 cells allografted in mouse assessed as increase in mouse survival time at 0.4 mg/kg, iv for 4 to 9 days relative to control; format: functional; outline: as §1
P388 [3] = assay: Antitumor activity against mouse P388 cells allografted in mouse assessed as increase in mouse survival time at 11.1 mg/kg, iv for 4 to 9 days relative to control; format: functional; outline: as §1
P388 [4] = assay: Antitumor activity against mouse P388 cells allografted in mouse assessed as increase in mouse survival time at 3.7 mg/kg, iv for 4 to 9 days relative to control; format: functional; outline: as §1
P388 [5] = assay: Antitumor activity against mouse P388 cells allografted in mouse assessed as increase in mouse survival time at 1.2 mg/kg, iv for 4 to 9 days relative to control; format: functional; outline: as §1
L1210 [6] = assay: Antitumor activity against mouse L1210 cells allografted in mouse assessed as increase in mouse survival time at 11.1 mg/kg, iv for 4 to 9 days relative to control; format: functional; outline: as §1
L1210 [7] = assay: Antitumor activity against mouse L1210 cells allografted in mouse assessed as increase in mouse survival time at 3.7 mg/kg, iv for 4 to 9 days relative to control; format: functional; outline: as §1
L1210 [8] = assay: Antitumor activity against mouse L1210 cells allografted in mouse assessed as increase in mouse survival time at 1.2 mg/kg, iv for 4 to 9 days relative to control; format: functional; outline: as §1
HeLa = assay: Antitumor activity against human HeLa cells assessed as inhibition of radioactive thymidine incorporation into acid-insoluble material by DNA sedimentation assay; format: functional, cell-based
P388 [9] = assay: Antitumor activity against mouse P388 cells allografted in mouse assessed as increase in mouse survival time at 45 mg/kg, iv for 4 to 9 days relative to control; format: functional; outline: as §1
P388 [10] = assay: Antitumor activity against mouse P388 cells allografted in mouse assessed as increase in mouse survival time at 23 mg/kg, iv for 4 to 9 days relative to control; format: functional; outline: as §1
P388 [11] = assay: Antitumor activity against mouse P388 cells allografted in mouse assessed as increase in mouse survival time at 6.4 mg/kg, iv for 4 to 9 days relative to control; format: functional; outline: as §1
[12] = Cytotoxicity against human 9KB cells; format: functional
P388 [13] = assay: Cytotoxicity against mouse P388 cells; format: functional; details: Mus musculus, P388; read-out: ED50 (the source's name)
L1210 [14] = assay: Cytotoxicity against mouse L1210 cells; format: functional
[15] = Cytotoxicity against human 9KB cells relative to camptothecin; format: functional
P388 [16] = assay: Cytotoxicity against mouse P388 cells relative to camptothecin; format: functional
L1210 [17] = assay: Cytotoxicity against mouse L1210 cells relative to camptothecin; format: functional
P388 [18] = assay: Antitumor activity against mouse P388 cells allografted in mouse assessed as increase in mouse survival time at 0.5 mg/kg, iv for 4 to 9 days relative to control; format: functional; outline: as §1
L1210 [19] = assay: Antitumor activity against mouse L1210 cells allografted in mouse assessed as increase in mouse survival time at 0.5 mg/kg, iv for 4 to 9 days relative to control; format: functional; outline: as §1
[20] = system: Lewis lung carcinoma cell line; assay: Antitumor activity against mouse LLC cells allografted in mouse assessed as increase in mouse survival time at 4 mg/kg, iv for 4 to 9 days relative to control; format: functional
Outline: (§2)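 Run under NCI protocols 3B131 (B-16 melanocytic melanoma) and 3LL32 (Lewis lung carcinoma) in mice, ten mice per test group. Drug was injected every 4 days, with 20–30 uninjected control animals. Mean or median survival of treated mice over that of controls ×100 was reported as percentage increase in life span.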

P388 [21] = assay: Antitumor activity against mouse P388 cells allografted in mouse assessed as increase in mouse survival time at 14.3 mg/kg, iv for 4 to 9 days relative to control; format: functional; outline: as §1
P388 [22] = assay: Antitumor activity against mouse P388 cells allografted in mouse assessed as increase in mouse survival time at 4.8 mg/kg, iv for 4 to 9 days relative to control; format: functional; outline: as §1
P388 [23] = assay: Antitumor activity against mouse P388 cells allografted in mouse assessed as increase in mouse survival time at 1.6 mg/kg, iv for 4 to 9 days relative to control; format: functional; outline: as §1
L1210 [24] = assay: Antitumor activity against mouse L1210 cells allografted in mouse assessed as increase in mouse survival time at 14.3 mg/kg, iv for 4 to 9 days relative to control; format: functional; outline: as §1
L1210 [25] = assay: Antitumor activity against mouse L1210 cells allografted in mouse assessed as increase in mouse survival time at 4.8 mg/kg, iv for 4 to 9 days relative to control; format: functional; outline: as §1
L1210 [26] = assay: Antitumor activity against mouse L1210 cells allografted in mouse assessed as increase in mouse survival time at 1.6 mg/kg, iv for 4 to 9 days relative to control; format: functional; outline: as §1
B16 [27] = assay: Antitumor activity against mouse B16 cells allografted in mouse assessed as increase in mouse survival time at 46 mg/kg, iv for 4 to 9 days relative to control; format: functional; outline: as §2
B16 [28] = assay: Antitumor activity against mouse B16 cells allografted in mouse assessed as increase in mouse survival time at 14.6 mg/kg, iv for 4 to 9 days relative to control; format: functional; outline: as §2
B16 [29] = assay: Antitumor activity against mouse B16 cells allografted in mouse assessed as increase in mouse survival time at 4 mg/kg, iv for 4 to 9 days relative to control; format: functional; outline: as §2
[30] = system: Lewis lung carcinoma cell line; assay: Antitumor activity against mouse LLC cells allografted in mouse assessed as increase in mouse survival time at 44.4 mg/kg, iv for 4 to 9 days relative to control; format: functional; outline: as §2
[31] = system: Lewis lung carcinoma cell line; assay: Antitumor activity against mouse LLC cells allografted in mouse assessed as increase in mouse survival time at 14.6 mg/kg, iv for 4 to 9 days relative to control; format: functional; outline: as §2
P388 [32] = assay: Antitumor activity against mouse P388 cells allografted in mouse assessed as increase in mouse survival time at 62.5 mg/kg, iv for 4 to 9 days relative to control; format: functional
Outline: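 Mice bearing P388 leukemia (NCI protocol 3PS31), six mice per test, drug injected daily for 9 days (in some tests for only 6 days). Controls were 20–30 animals receiving no injection. Activity was expressed as mean/median survival time of the test group divided by that of the control group ×100.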

CC[C@@](O)(C(=O)[O-])c1cc2n(c(=O)c1CO)Cc1cc3ccccc3nc1-2.[Na+]
T/C (P388 [1]): 139% | T/C (L1210 [2]): 116% | T/C (P388 [3]): 67% | T/C (P388 [4]): 85% | T/C (P388 [5]): 168% | T/C (L1210 [6]): 74% | T/C (L1210 [7]): 114% | T/C (L1210 [8]): 147% | inhibition (HeLa): Active

CC[C@@](O)(C(=O)NC(C)C)c1cc2n(c(=O)c1Cn1ccnc1)Cc1cc3ccccc3nc1-2
T/C (P388 [9]): 92% | T/C (P388 [10]): 89% | T/C (P388 [11]): 105%

CCCCCC(=O)OCc1c([C@@](O)(CC)C(=O)NC(C)C)cc2n(c1=O)Cc1cc3ccccc3nc1-2
ED50 [12]: 8.1 ×10⁻⁵ umol/ml | EC50 (P388 [13]): 1200 nM | ED50 (L1210 [14]): 5.5 ×10⁻⁴ umol/ml | Activity [15]: 29% | Activity (P388 [16]): 0.01% | Activity (L1210 [17]): 2% | T/C (P388 [18]): 107% | T/C (L1210 [19]): 105% | T/C [20]: 163% | T/C (P388 [21]): 155% | T/C (P388 [22]): 139% | T/C (P388 [23]): 107% | T/C (L1210 [24]): 133% | T/C (L1210 [25]): 116% | T/C (L1210 [26]): 105% | T/C (B16 [27]): 109% | T/C (B16 [28]): 109% | T/C (B16 [29]): 110% | T/C [30]: 134% | T/C [31]: 147% | inhibition (HeLa): Active

CC[C@@](O)(C(=O)NC(C)C)c1cc2n(c(=O)c1CN1CCCC1)Cc1cc3ccccc3nc1-2.Cl
T/C (P388 [32]): 125%
